We go through one compound from ChEMBL document CHEMBL3286381 (J Med Chem, 2014).

What all share (format): ADME, cell-based
Holding throughout (conditions): cos-7, 1 h

The target in data set [1] is T1, Ectonucleoside triphosphate diphosphohydrolase 1 (Homo sapiens, UniProt P49961).
T1 sequence (P49961 whole entry): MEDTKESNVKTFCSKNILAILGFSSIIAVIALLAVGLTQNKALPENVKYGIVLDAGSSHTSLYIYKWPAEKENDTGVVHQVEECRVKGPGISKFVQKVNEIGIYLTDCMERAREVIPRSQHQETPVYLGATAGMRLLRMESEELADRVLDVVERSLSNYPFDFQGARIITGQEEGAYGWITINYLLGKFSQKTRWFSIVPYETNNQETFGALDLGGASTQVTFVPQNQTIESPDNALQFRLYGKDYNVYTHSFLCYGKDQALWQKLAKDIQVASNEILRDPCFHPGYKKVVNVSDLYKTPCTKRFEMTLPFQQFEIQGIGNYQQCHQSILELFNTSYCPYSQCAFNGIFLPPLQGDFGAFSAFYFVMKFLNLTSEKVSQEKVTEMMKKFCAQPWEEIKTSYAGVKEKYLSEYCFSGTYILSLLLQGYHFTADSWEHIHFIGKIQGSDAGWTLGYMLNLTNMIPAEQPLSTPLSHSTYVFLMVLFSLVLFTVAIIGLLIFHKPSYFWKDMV
In words: Drug metabolism assessed as human NTPDase-1-mediated compound hydrolysis expressed in African green monkey COS7 cells at 100 uM after 1 hr by HPLC analysis. The method, boiled down: (§1)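 Protein extracts are from COS-7 cells transiently transfected with human NTPDase1, 2, 3 or 8. The incubation uses Tris–Ringer buffer pH 7.3 at 37 °C with 3 min extract preincubation. Analogue is added alone at 100 μM final. […] Three experiments in triplicate.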

Data set [2] concerns the target T2, Ectonucleoside triphosphate diphosphohydrolase 2 (Homo sapiens, UniProt Q9Y5L3).
T2 sequence (Q9Y5L3 whole entry): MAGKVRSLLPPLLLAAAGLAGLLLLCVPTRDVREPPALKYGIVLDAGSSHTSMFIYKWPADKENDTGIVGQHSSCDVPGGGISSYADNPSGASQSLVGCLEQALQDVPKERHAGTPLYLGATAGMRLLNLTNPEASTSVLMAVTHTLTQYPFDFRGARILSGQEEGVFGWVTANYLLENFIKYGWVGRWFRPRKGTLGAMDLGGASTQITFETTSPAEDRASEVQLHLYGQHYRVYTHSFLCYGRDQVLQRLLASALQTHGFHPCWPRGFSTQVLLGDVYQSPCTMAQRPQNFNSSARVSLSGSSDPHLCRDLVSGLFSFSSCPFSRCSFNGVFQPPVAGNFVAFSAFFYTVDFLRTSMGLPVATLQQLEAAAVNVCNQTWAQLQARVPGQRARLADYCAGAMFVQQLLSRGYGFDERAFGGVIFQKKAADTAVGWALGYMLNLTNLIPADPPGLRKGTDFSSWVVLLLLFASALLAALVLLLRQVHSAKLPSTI
Put plainly: Drug metabolism assessed as human NTPDase-2-mediated compound hydrolysis expressed in African green monkey COS7 cells at 100 uM after 1 hr by HPLC analysis. In short, it runs like this: as §1

In data set [3] the target is T3, Ectonucleoside triphosphate diphosphohydrolase 3 (Homo sapiens, UniProt O75355).
T3 sequence (O75355 whole entry): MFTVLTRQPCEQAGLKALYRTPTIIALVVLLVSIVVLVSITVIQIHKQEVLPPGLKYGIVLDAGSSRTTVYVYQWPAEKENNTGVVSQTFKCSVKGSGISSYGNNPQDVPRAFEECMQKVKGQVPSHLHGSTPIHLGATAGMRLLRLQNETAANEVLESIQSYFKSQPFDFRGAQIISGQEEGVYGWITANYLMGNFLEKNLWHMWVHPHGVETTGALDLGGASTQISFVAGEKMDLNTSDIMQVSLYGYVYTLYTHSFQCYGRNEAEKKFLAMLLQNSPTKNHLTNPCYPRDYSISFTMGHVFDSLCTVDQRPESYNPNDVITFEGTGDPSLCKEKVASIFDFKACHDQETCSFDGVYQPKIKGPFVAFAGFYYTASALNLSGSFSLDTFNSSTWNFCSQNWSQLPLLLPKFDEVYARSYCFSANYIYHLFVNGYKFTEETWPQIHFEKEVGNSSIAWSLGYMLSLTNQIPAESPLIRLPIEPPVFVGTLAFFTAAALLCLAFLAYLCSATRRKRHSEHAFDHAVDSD
In words: Drug metabolism assessed as human NTPDase-3-mediated compound hydrolysis expressed in African green monkey COS7 cells at 100 uM after 1 hr by HPLC analysis. The method, boiled down: as §1

The target of data set [4] is T4, Ectonucleotide pyrophosphatase/phosphodiesterase family member 1 (Homo sapiens, UniProt P22413).
T4 sequence (P22413 whole entry): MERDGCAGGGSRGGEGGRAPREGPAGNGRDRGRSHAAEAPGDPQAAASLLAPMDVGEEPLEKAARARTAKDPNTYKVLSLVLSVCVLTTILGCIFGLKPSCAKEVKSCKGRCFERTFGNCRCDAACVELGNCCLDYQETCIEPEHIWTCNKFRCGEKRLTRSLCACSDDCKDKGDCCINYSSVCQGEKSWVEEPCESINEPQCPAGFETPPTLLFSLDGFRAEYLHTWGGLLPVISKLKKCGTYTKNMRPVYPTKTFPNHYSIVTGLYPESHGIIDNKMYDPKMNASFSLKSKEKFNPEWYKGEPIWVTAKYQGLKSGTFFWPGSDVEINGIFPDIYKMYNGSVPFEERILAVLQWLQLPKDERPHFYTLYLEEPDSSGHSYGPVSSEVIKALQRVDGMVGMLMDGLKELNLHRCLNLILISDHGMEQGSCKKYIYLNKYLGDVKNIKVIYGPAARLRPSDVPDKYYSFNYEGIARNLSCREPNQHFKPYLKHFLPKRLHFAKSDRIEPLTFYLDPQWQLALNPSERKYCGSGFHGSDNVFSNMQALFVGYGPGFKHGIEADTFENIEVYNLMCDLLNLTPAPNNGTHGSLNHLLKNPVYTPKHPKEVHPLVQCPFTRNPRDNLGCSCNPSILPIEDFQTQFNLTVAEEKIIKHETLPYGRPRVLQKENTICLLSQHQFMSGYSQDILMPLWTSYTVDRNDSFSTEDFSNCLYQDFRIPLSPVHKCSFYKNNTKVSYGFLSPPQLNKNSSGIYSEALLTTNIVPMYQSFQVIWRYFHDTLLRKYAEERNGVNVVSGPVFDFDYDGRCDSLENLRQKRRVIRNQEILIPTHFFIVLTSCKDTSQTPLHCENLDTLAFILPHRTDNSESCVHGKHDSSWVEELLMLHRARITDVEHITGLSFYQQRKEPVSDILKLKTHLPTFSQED
In words: Drug metabolism assessed as human NPP1-mediated compound hydrolysis expressed in African green monkey COS7 cells at 100 uM after 1 hr by HPLC analysis.

Data set [5] addresses T5, Ectonucleotide pyrophosphatase/phosphodiesterase family member 3 (Homo sapiens, UniProt O14638).
T5 sequence (O14638 whole entry): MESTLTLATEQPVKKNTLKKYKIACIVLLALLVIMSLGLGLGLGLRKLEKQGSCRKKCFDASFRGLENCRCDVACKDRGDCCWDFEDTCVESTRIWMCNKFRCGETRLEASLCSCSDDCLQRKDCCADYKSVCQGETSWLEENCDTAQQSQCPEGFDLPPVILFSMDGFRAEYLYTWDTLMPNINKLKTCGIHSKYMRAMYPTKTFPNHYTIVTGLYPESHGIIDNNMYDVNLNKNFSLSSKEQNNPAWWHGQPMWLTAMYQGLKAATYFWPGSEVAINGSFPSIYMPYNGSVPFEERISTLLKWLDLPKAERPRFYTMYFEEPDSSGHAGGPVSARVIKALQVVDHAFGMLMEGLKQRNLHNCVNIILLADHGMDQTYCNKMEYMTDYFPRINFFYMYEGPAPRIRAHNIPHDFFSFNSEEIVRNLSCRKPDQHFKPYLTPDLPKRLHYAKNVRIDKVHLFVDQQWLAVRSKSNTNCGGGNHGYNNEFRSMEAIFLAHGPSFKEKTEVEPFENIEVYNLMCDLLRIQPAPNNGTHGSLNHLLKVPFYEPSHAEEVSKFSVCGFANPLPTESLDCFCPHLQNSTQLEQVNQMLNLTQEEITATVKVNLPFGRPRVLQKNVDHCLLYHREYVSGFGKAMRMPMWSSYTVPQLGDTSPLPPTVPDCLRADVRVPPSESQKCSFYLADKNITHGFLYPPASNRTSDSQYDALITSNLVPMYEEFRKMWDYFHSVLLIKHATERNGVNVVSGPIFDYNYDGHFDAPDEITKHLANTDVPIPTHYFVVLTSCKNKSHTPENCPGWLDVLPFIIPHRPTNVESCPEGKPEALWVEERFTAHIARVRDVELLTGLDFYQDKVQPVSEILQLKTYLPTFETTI
Put plainly: Drug metabolism assessed as human NPP3-mediated compound hydrolysis expressed in African green monkey COS7 cells at 100 uM after 1 hr by HPLC analysis.

In the case of `Nc1ncnc2c1ncn2[C@@H]1O[C@H](COP(=O)(O)OP(=O)(O)OP(=O)(O)O)[C@@H](O)[C@H]1O` [ADENOSINE TRIPHOSPHATE], the Drug metabolism stood at 807 nmol/min/mg in data set [1]; 1051 nmol/min/mg in data set [2]; 240 nmol/min/mg in data set [3]; 67 nmol/min/mg in data set [4]; 54 nmol/min/mg in data set [5].
